APJ antagonist = APJ receptor antagonism; P35414; CHO-K1 APJ beta-arrestin complementation, luminescence; inhibition, % at 20 µM; hit rate 0.32% among 330,000; AID 2521;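 active = inhibition above about 40% at 20 µM, limit read from the data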;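 note: cells challenged with 10 nM apelin-13 agonist together with compound; plate controls were apelin-13 plus DMSO wells for no effect and DMSO wells lacking apelin-13 for full effect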
HTR2A ag = agonists of mouse serotonin 5-HT2A receptor (HTR2A); CHO-K1 mHTR2A beta-arrestin complementation, luminescence; percent of 30 µM serotonin response; activation, % at 7.6 µM; hit rate 0.66% among 360,000;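 active = activation above a run cutoff, the mean activation of all tested compounds plus 3 SD, cut at about 14% in these data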;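 note: 0% = plate median of compound wells and 100% = 30 µM serotonin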
Target sequence (P35363 whole entry, looked up): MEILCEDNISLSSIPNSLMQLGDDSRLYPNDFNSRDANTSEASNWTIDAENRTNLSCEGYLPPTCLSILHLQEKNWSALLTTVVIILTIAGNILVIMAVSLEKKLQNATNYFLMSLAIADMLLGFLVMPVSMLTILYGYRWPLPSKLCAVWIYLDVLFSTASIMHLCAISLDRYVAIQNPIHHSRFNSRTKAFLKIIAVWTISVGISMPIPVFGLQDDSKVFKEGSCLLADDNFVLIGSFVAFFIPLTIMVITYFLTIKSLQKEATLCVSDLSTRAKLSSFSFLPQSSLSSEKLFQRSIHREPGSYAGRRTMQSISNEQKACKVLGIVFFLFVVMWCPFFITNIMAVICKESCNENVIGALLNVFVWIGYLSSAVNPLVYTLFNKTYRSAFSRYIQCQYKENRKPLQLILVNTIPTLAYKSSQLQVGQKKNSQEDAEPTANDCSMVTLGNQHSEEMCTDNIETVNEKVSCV
CCR6 antag = antagonists of human CCR6 receptor; P51684; CHO-K1 CCR6 PathHunter beta-arrestin, luminescence, CCL20-stimulated; inhibition, % at 20 µM; hit rate 0.49% among 340,000; AID 493098;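 active = compounds whose inhibition of the agonist-driven luminescence signal at 20 µM reaches about 50%, limit read from the data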;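 note: cells stimulated with CCL20 at 14 nM final; plate controls were DMSO with CCL20 for no effect and DMSO without agonist for full effect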
CXCR6 inh = blocks human CXCR6 beta-arrestin recruitment; CHO-K1 PathHunter CXCR6 beta-arrestin, luminescence; inhibition, % at 20 µM; hit rate 0.36% among 360,000; AID 602244; in the data active = inhibition above about 34%, passing the limit was not always enough;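 note: antagonist mode with CXCL16 agonist at 10 nM final; 0% = 10 nM CXCL16 with DMSO and 100% = unstimulated wells without agonist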
EBI2 block = blocks human EBI2 receptor beta-arrestin signaling. P32249. EBI2 beta-arrestin recruitment, luminescence, 7a,25-OHC stimulated. inhibition, % at 5 µM. hit rate 0.81% among 360,000. AID 651636; in the data active = inhibition above about 38%;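 note: enzyme fragment complementation signal reports receptor beta-arrestin coupling in cells; 0% = agonist plus DMSO wells and 100% = wells without agonist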
APJ ag = activates the human apelin receptor APJ; P35414; CHO-K1 APJ PathHunter beta-arrestin, luminescence; 0% DMSO wells, 100% apelin; activation, % at 20 µM; hit rate 0.11% among 330,000; AID 2520;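 active = activation more than six SD over the plate average, tested at 20 µM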;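 note: 0% = DMSO alone and 100% = apelin-13 at 10 nM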
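assay system = CHO-K1 APJ beta-arrestin complementation cell line | input = cell density 1000 per well | dosing = compound 20 µM once, DMSO 1% | timing = compound 90 min 25 °C, reagent 1 h | measured by = luminescence from split beta-galactosidase complementation, Galacton Star/Emerald II substrate | read-out basis = APJ agonist activity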
OPRM1 ag = activates human mu opioid receptor in HTR2A counterscreen | shares compounds with HTR2A ag | U2OS OPRM1 beta-arrestin PathHunter, luminescence; DMSO 0%, DAMGO 9.3 µM 100% | activation, % at 9.3 µM | hit rate 5.3% among 2,300 | AID 624380;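 active = mean activation above the mean of DMSO-only wells plus 3 SD, cut at about 0.5% in these data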
m5-HT2A ag conf = mouse HTR2A agonism confirmed; shares compounds with HTR2A ag; CHO-K1 PathHunter beta-arrestin recruitment, luminescence; DMSO 0%, 30 µM serotonin 100%; activation, % at 7.6 µM; hit rate 19% among 2,300;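 active = mean activation across triplicates above the hit threshold derived in the original primary screen, cut at about 15% in these data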
The depositor's hits bear a star; . = no result shown. An excerpt weighted towards active compounds, which were near 2.2% of everything screened.

SMILES	APJ antagonist	HTR2A ag	CCR6 antag	CXCR6 inh	EBI2 block	APJ ag	OPRM1 ag	m5-HT2A ag conf
COc1ccc(CCNC(=O)c2cccc(S(=O)(=O)N3CCOCC3)c2)cc1OC	-49	16*	7	3	4	-3	0	-1
O=C(O)C1C2C=CC(C2)C1C(=O)NCCc1cccc(Cl)c1 (centres undefined)	8	32*	-4	3	-5	-3	0	5
CCOC(=O)C1=C(N)Oc2cc(O)ccc2C1c1ccc(C)cc1 (centres undefined)	-13	31*	7	-1	12	-4	1.1*	-1
C[C@H](O)[C@@H]1CN2CCc3c([nH]c4ccccc34)[C@@H]2C[C@@H]1N(C)C(=O)Nc1ccc(Br)cc1	.	16*	.	-4	-11	.	.	27*
c1ccc2c(c1)ncn2-c1ncnc2sc3c(c12)CCCC3	9	0	10	6	-6	1	.	.
CC(C)CN1C(=O)CSCC1(C)C(=O)NC(C)C (centres undefined)	.	12	.	.	-6	.	.	.
OC(c1cccnc1)c1nc(/C=C/c2ccc(C(F)(F)F)cc2)cs1 (centres undefined)	.	1	.	-6	0	.	.	.
CC[C@@H](C)[C@@H](CO)NC(=O)[C@H]1O[C@@H](n2cnc3c(N)ncnc32)[C@H](O)[C@@H]1O	.	3	.	4	3	.	.	.
CC(C)(C)C(c1nc2ccccc2[nH]1)n1c(-c2ccsc2)nc2ccccc21 (centres undefined)	.	1	.	.	-10	.	.	.
CCCCN1CC(COCc2ccccc2)Oc2cccc(OCCN3C(=O)[C@@H]4[C@H](C3=O)C3C=C[C@H]4C3)c2S1(=O)=O (some centres undefined)	.	0	6	7	-20	.	.	.
O=C(O)C1=CCC(c2ccc(Cl)c(Cl)c2)N(S(=O)(=O)c2ccc(F)cc2)C1c1cccc(F)c1 (centres undefined)	.	5	.	.	4	.	.	.
COc1cccc(Nc2nc(C(N)c3ccccc3)cs2)n1 (centres undefined)	.	3	.	-8	-9	.	.	.
CCCn1c(N)c(C(=O)CSc2nnc(-c3cccs3)n2C2CC2)c(=O)[nH]c1=O	-8	28*	-4	-9	2	-1	-1	47*
Cc1cc2ccccn2c1C(=O)c1nc(N2CCOCC2)ncc1Cl	4	-4	-5	0	3	0	.	.
CN(C)c1ccc(CC(=O)N2CCCCC2c2cc(C(=O)Nc3ccccc3)no2)cc1 (centres undefined)	.	-4	.	-8	-5	.	.	.
O=C(O)/C=C\C(=O)Nc1ccc(N2CCN(c3ccc(Cl)c(Cl)c3)CC2)cc1	-41	35*	3	7	8	-2	-1	-2
CC(C)NC(=O)N(C)C[C@H]1Oc2cc(C#Cc3ccc(F)cc3)ccc2S(=O)(=O)N([C@H](C)CO)C[C@H]1C	.	41*	.	10	14	.	-1	24*
COc1ccc(C2C3=C(CCCC3=O)Nc3c(-c4ccccc4)c(C)nn32)cc1 (centres undefined)	15	-2	-3	-5	-38	1	.	.
CCCNC(=O)C1(C)CCCN(C(=O)c2ccccc2F)C1 (centres undefined)	.	17*	.	5	-3	.	-1	-3
C=CCn1c(SCC(=O)NC2CCCCC2)nnc1-c1ccccn1	8	14*	-10	-2	-1	-3	-1	-1
Cc1ccc(/C=N/c2sc3c(c2C#N)CCCCC3)o1	9	16*	13	-9	-12	-3	0	16*
COc1cccc(C(=O)NCCS(=O)(=O)N2CCN(c3ccccc3)CC2)c1OC	.	-2	.	1	-6	.	.	.
O=C(NC1CCCCC1)N1CCNCC1	4	14*	10	-4	-7	-2	-1	-2
O=C(Nc1ccc2c(c1)OCCO2)C(CCc1ccccc1)N(Cc1ccccc1)Cc1ccccc1 (centres undefined)	.	18*	.	0	6	.	-1	-6
Cc1cccc(C(=O)OCC(=O)c2c(N)n(CC(C)C)c(=O)n(C)c2=O)c1[N+](=O)[O-]	-12	17*	13	-4	9	1	0	-1
SMILES	APJ antagonist	HTR2A ag	CCR6 antag	CXCR6 inh	EBI2 block	APJ ag	OPRM1 ag	m5-HT2A ag conf
Cc1ccc(S(=O)(=O)NC(=O)C2(C)CCN2C(=O)c2ccccc2CCc2ccccc2)nc1 (centres undefined)	.	-4	.	-7	6	.	.	.
O=C(CCc1ccncc1)NC1CCCc2c1cnn2-c1ccc(F)cc1F (centres undefined)	-2	16*	2	-6	-8	3	0	-1
COc1ccc(NC(=S)N(CCCN2CCCC2)Cc2cccs2)cc1	2	1	11	-4	7	-1	.	.
COc1ccc(C(=O)CC(=O)C(=O)Nc2cccc(F)c2)cc1	5	3	19	13	7	-1	.	.
Cc1ccc(S(=O)(=O)CC(=O)Nc2nc(C(C)(C)C)cs2)cc1	-9	19*	18	-14	3	-1	0	-1
CCOC(=O)CN1C(=O)N[C@@H](c2cccc(C(F)(F)F)c2)[C@H](C(C)=O)[C@H]1C	-15	18*	2	-4	-4	-2	-1	-4
Cc1ccc(S(=O)(=O)NC(=O)NCc2ccccn2)cc1	14	14*	7	-4	10	1	-1	-3
COc1ccc(NC(=S)c2ccccc2)cc1	5	-1	10	4	-6	-2	.	.
COc1ccc(NC(=O)C2CCN(S(=O)(=O)c3ccc(OC)c(OC)c3)CC2)cc1	19	2	3	1	10	-6	.	.
CC1(C)CC(Cc2ccc(C(F)(F)F)cn2)N(C(=O)OC(C)(C)C)C1 (centres undefined)	.	6	.	.	-1	.	.	.
Cc1cnc(=O)[nH]c1SCC(=O)Nc1nccs1	3	15*	-4	2	-2	3	-1	-3
O=C(NCc1ccc(F)cc1)C(=O)NCC1OCCN1C(=O)c1ccc(Cl)cc1 (centres undefined)	3	24*	-1	-12	2	-2	-1	-4
Nc1ccc(-c2cc(-c3cccc(N)c3)nc(-c3ccccc3)n2)cc1	-13	15*	-2	-5	-21	-1	0	11
COc1ccc(Cn2cc(CN3CC(N4CCN(Cc5ccccc5F)CC4)CS3(=O)=O)nn2)cc1 (centres undefined)	.	7	.	-6	0	.	.	.
Cc1ccccc1-n1ncc(C(C)NS(=O)(=O)c2sccc2C)c1C (centres undefined)	9	15*	-2	-4	-4	2	-1	-3
CCN(CC(=O)NC1CC1)S(=O)(=O)c1ccc(C)cc1	-8	15*	10	-20	-2	0	-1	-5
COc1ccc(CCNC(=O)c2cc3ccc(Cl)cc3nc2N)cc1	.	4	.	-12	-4	.	.	.
COc1ccc(C2=CCCCCC2)cc1OC	.	-7	.	-8	0	.	.	.
COC(=O)[C@@]12C[C@@H](CC(=O)N3CCSCC3)C(=O)N(Cc3ccco3)C1=CCC(C)(C)C2	.	9	.	.	4	.	.	.

Assay outcomes (PubChem)
